# Experiments:
# Format in all cases: functional
# HL-60(TB) = assay: Cytotoxicity against human HL-60(TB) cells assessed as growth inhibition after 48 hrs by SRB assay; settings: HL-60, 48 h
# Summary of the method: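 NCI 60-cell panel, leukemia subpanel. Five-dose screen at 10-fold dilutions from 10−4 to 10−8 M with 48 h drug exposure. GI50 is the molar concentration giving 50% reduction in net cell growth compared with cell numbers on day 0.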
# K562 = assay: Cytotoxicity against human K562 cells assessed as growth inhibition after 48 hrs by SRB assay; settings: K562, 48 h
# Summary of the method: (§1)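 NCI 60-cell panel; compounds passing a single-dose screen (10−5 M, 48 h) were tested at five 10-fold dilutions (10−4 to 10−8 M) with 48 h drug exposure. GI50 is the molar concentration giving 50% reduction in net cell growth relative to cell numbers on day 0.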
# MOLT-4 = assay: Cytotoxicity against human MOLT4 cells assessed as growth inhibition after 48 hrs by SRB assay; settings: MOLT-4, 48 h; summary of the method: as §1
# RPMI-8226 = assay: Cytotoxicity against human RPMI8226 cells assessed as growth inhibition after 48 hrs by SRB assay; settings: RPMI-8226, 48 h; summary of the method: as §1
# NCI-H226 = assay: Cytotoxicity against human NCI-H226 cells assessed as growth inhibition after 48 hrs by SRB assay; settings: NCI-H226, 48 h; summary of the method: as §1
# NCI-H23 = assay: Cytotoxicity against human NCI-H23 cells assessed as growth inhibition after 48 hrs by SRB assay; settings: NCI-H23, 48 h; summary of the method: as §1
# NCI-H460 = assay: Cytotoxicity against human NCI-H460 cells assessed as growth inhibition after 48 hrs by SRB assay; settings: NCI-H460, 48 h; summary of the method: as §1
# COLO 205 = assay: Cytotoxicity against human COLO205 cells assessed as growth inhibition after 48 hrs by SRB assay; settings: COLO 205, 48 h; summary of the method: as §1
# HCC 2998 = assay: Cytotoxicity against human HCC2998 cells assessed as growth inhibition after 48 hrs by SRB assay; settings: HCC 2998, 48 h; summary of the method: as §1
# [1] = Cytotoxicity against human HCT116 cells assessed as growth inhibition after 48 hrs by SRB assay; settings: HCT-116, 48 h; summary of the method: as §1
# [2] = Cytotoxicity against human HCT15 cells assessed as growth inhibition after 48 hrs by SRB assay; settings: HCT-15, 48 h; summary of the method: as §1
# HT-29 = assay: Cytotoxicity against human HT-29 cells assessed as growth inhibition after 48 hrs by SRB assay; settings: HT-29, 48 h; summary of the method: as §1
# KM12 = assay: Cytotoxicity against human KM12 cells assessed as growth inhibition after 48 hrs by SRB assay; settings: KM12, 48 h; summary of the method: as §1
# SW-620 = assay: Cytotoxicity against human SW620 cells assessed as growth inhibition after 48 hrs by SRB assay; settings: SW-620, 48 h
# SF-268 = assay: Cytotoxicity against human SF268 cells assessed as growth inhibition after 48 hrs by SRB assay; settings: SF-268, 48 h; summary of the method: as §1
# SF-295 = assay: Cytotoxicity against human SF295 cells assessed as growth inhibition after 48 hrs by SRB assay; settings: SF-295, 48 h; summary of the method: as §1
# SF-539 = assay: Cytotoxicity against human SF539 cells assessed as growth inhibition after 48 hrs by SRB assay; settings: SF-539, 48 h; summary of the method: as §1
# SNB-19 = assay: Cytotoxicity against human SNB19 cells assessed as growth inhibition after 48 hrs by SRB assay; settings: SNB-19, 48 h; summary of the method: as §1
# U-251 = assay: Cytotoxicity against human U251 cells assessed as growth inhibition after 48 hrs by SRB assay; settings: U-251, 48 h
# LOX IMVI = assay: Cytotoxicity against human LOXIMVI cells assessed as growth inhibition after 48 hrs by SRB assay; summary of the method: as §1
# M14 = assay: Cytotoxicity against human M14 cells assessed as growth inhibition after 48 hrs by SRB assay; settings: M14, 48 h; summary of the method: as §1
# MDA-MB-435 = assay: Cytotoxicity against human MDA-MB-435 cells assessed as growth inhibition after 48 hrs by SRB assay; settings: MDA-MB-435, 48 h; summary of the method: as §1
# SK-MEL-5 = assay: Cytotoxicity against human SK-MEL-5 cells assessed as growth inhibition after 48 hrs by SRB assay; settings: SK-MEL-5, 48 h; summary of the method: as §1
# [3] = Cytotoxicity against human UACC62 cells assessed as growth inhibition after 48 hrs by SRB assay; settings: UACC-62, 48 h
# IGROV-1 = assay: Cytotoxicity against human IGROV1 cells assessed as growth inhibition after 48 hrs by SRB assay; settings: IGROV-1, 48 h; summary of the method: as §1
# [4] = Cytotoxicity against human OVCAR4 cells assessed as growth inhibition after 48 hrs by SRB assay; settings: OVCAR-4, 48 h; summary of the method: as §1
# [5] = Cytotoxicity against human OVCAR5 cells assessed as growth inhibition after 48 hrs by SRB assay; settings: OVCAR-5, 48 h; summary of the method: as §1
# [6] = Cytotoxicity against human OVCAR8 cells assessed as growth inhibition after 48 hrs by SRB assay; settings: OVCAR-8, 48 h; summary of the method: as §1
# [7] = Cytotoxicity against human NCI-ADR-RES cells assessed as growth inhibition after 48 hrs by SRB assay; summary of the method: as §1
# SK-OV-3 = assay: Cytotoxicity against human SKOV3 cells assessed as growth inhibition after 48 hrs by SRB assay; settings: SK-OV-3, 48 h; summary of the method: as §1
# 786-0 = assay: Cytotoxicity against human 786-0 cells assessed as growth inhibition after 48 hrs by SRB assay; settings: 786-0, 48 h; summary of the method: as §1
# A498 = assay: Cytotoxicity against human A498 cells assessed as growth inhibition after 48 hrs by SRB assay; settings: A498, 48 h; summary of the method: as §1
# CAKI-1 = assay: Cytotoxicity against human Caki1 cells assessed as growth inhibition after 48 hrs by SRB assay; settings: CAKI-1, 48 h; summary of the method: as §1
# RXF 393 = assay: Cytotoxicity against human RXF393 cells assessed as growth inhibition after 48 hrs by SRB assay; settings: RXF 393, 48 h; summary of the method: as §1
# SN12C = assay: Cytotoxicity against human SN12C cells assessed as growth inhibition after 48 hrs by SRB assay; summary of the method: as §1
# TK-10 = assay: Cytotoxicity against human TK10 cells assessed as growth inhibition after 48 hrs by SRB assay; settings: TK-10, 48 h
# [8] = Cytotoxicity against human UO31 cells assessed as growth inhibition after 48 hrs by SRB assay; settings: UO-31, 48 h
# [9] = Cytotoxicity against human PC3 cells assessed as growth inhibition after 48 hrs by SRB assay; settings: PC-3, 48 h; summary of the method: as §1
# DU-145 = assay: Cytotoxicity against human DU145 cells assessed as growth inhibition after 48 hrs by SRB assay; settings: DU-145, 48 h; summary of the method: as §1
# MCF7 = assay: Cytotoxicity against human MCF7 cells assessed as growth inhibition after 48 hrs by SRB assay; settings: MCF7, 48 h; summary of the method: as §1
# MDA-MB-231 = assay: Cytotoxicity against human MDA-MB-231 cells assessed as growth inhibition after 48 hrs by SRB assay; settings: MDA-MB-231, 48 h; summary of the method: as §1
# [10] = Cytotoxicity against human Hs578T cells assessed as growth inhibition after 48 hrs by SRB assay; settings: Hs-578T; summary of the method: as §1
# BT-549 = assay: Cytotoxicity against human BT549 cells assessed as growth inhibition after 48 hrs by SRB assay; settings: BT-549, 48 h; summary of the method: as §1
smiles,measurement,setting,value
COc1ccc(/C(C#N)=C/c2c[nH]c3ccccc23)cc1OC,GI50,HL-60(TB),4.57 µM
same,GI50,K562,1.65 µM
same,GI50,MOLT-4,3.99 µM
same,GI50,RPMI-8226,3.96 µM
same,GI50,NCI-H226,20.9 µM
same,GI50,NCI-H23,7.19 µM
same,GI50,NCI-H460,4.51 µM
same,GI50,COLO 205,5.31 µM
same,GI50,HCC 2998,12.6 µM
same,GI50,[1],35.5 µM
same,GI50,[2],3.7 µM
same,GI50,HT-29,3.32 µM
same,GI50,KM12,4.04 µM
same,GI50,SW-620,3.53 µM
same,GI50,SF-268,18.9 µM
same,GI50,SF-295,4.92 µM
same,GI50,SF-539,8.42 µM
same,GI50,SNB-19,24.2 µM
same,GI50,U-251,4.97 µM
same,GI50,LOX IMVI,5.32 µM
same,GI50,M14,3.75 µM
same,GI50,MDA-MB-435,3.95 µM
same,GI50,SK-MEL-5,4.27 µM
same,GI50,[3],6.98 µM
same,GI50,IGROV-1,21 µM
same,GI50,[4],22.1 µM
same,GI50,[5],> 100 µM
same,GI50,[6],7.38 µM
same,GI50,[7],1.7 µM
same,GI50,SK-OV-3,11.9 µM
same,GI50,786-0,14.1 µM
same,GI50,A498,3.36 µM
same,GI50,CAKI-1,4.34 µM
same,GI50,RXF 393,4.48 µM
same,GI50,SN12C,8.1 µM
same,GI50,TK-10,13.2 µM
same,GI50,[8],14.3 µM
same,GI50,[9],7.85 µM
same,GI50,DU-145,22.6 µM
same,GI50,MCF7,3.1 µM
same,GI50,MDA-MB-231,7.18 µM
same,GI50,[10],12.9 µM
same,GI50,BT-549,5.38 µM
COc1cc(OC)cc(/C(C#N)=C/c2c[nH]c3ccccc23)c1,GI50,HL-60(TB),0.031 µM
same,GI50,K562,0.043 µM
same,GI50,MOLT-4,0.049 µM
same,GI50,RPMI-8226,0.065 µM
same,GI50,NCI-H226,8.18 µM
same,GI50,NCI-H23,0.256 µM
same,GI50,NCI-H460,0.039 µM
same,GI50,COLO 205,0.047 µM
same,GI50,HCC 2998,0.207 µM
same,GI50,[1],0.042 µM
same,GI50,[2],0.053 µM
same,GI50,HT-29,0.038 µM
same,GI50,KM12,0.04 µM
same,GI50,SW-620,0.044 µM
same,GI50,SF-268,0.078 µM
same,GI50,SF-295,0.045 µM
same,GI50,SF-539,0.052 µM
same,GI50,SNB-19,0.062 µM
same,GI50,U-251,0.045 µM
same,GI50,LOX IMVI,0.078 µM
same,GI50,M14,0.042 µM
same,GI50,MDA-MB-435,0.02 µM
same,GI50,SK-MEL-5,0.048 µM
same,GI50,[3],0.049 µM
same,GI50,IGROV-1,0.347 µM
same,GI50,[4],3.52 µM
same,GI50,[5],0.197 µM
same,GI50,[6],0.103 µM
same,GI50,[7],0.033 µM
same,GI50,SK-OV-3,0.117 µM
same,GI50,786-0,0.077 µM
same,GI50,A498,0.035 µM
same,GI50,CAKI-1,0.035 µM
same,GI50,RXF 393,0.083 µM
same,GI50,SN12C,0.077 µM
same,GI50,TK-10,10.3 µM
same,GI50,[8],0.663 µM
same,GI50,[9],0.075 µM
same,GI50,DU-145,0.13 µM
same,GI50,MCF7,0.041 µM
same,GI50,MDA-MB-231,0.644 µM
same,GI50,[10],0.611 µM
same,GI50,BT-549,0.049 µM
